# In ChEMBL document CHEMBL5214999, “Identification and Optimization of a Ligand-Efficient Benzoazepinone Bromodomain and Extra Terminal (BET) Family Acetyl-Lysine Mimetic into the Oral Candidate Quality Molecule I-BET432” (J Med Chem, 2022):
# What was measured:
# [1] = Stability of compound in simulated gastric fluid assessed as half-life at pH 6 to 10 in presence of hydrogen peroxide; type: ADME
# Procedure, shortened: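 The compound was held at 40 °C in pH 10 medium, pH 6 medium and simulated gastric fluid, each with and without hydrogen peroxide as oxidant, and degradation was monitored.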
# [2] = biological target: T1, Transcription intermediary factor 1-alpha (Homo sapiens, UniProt O15164); test: Binding affinity to human TRIM24 bromodomain by BROMOscan method
# T1 sequence (O15164 whole entry): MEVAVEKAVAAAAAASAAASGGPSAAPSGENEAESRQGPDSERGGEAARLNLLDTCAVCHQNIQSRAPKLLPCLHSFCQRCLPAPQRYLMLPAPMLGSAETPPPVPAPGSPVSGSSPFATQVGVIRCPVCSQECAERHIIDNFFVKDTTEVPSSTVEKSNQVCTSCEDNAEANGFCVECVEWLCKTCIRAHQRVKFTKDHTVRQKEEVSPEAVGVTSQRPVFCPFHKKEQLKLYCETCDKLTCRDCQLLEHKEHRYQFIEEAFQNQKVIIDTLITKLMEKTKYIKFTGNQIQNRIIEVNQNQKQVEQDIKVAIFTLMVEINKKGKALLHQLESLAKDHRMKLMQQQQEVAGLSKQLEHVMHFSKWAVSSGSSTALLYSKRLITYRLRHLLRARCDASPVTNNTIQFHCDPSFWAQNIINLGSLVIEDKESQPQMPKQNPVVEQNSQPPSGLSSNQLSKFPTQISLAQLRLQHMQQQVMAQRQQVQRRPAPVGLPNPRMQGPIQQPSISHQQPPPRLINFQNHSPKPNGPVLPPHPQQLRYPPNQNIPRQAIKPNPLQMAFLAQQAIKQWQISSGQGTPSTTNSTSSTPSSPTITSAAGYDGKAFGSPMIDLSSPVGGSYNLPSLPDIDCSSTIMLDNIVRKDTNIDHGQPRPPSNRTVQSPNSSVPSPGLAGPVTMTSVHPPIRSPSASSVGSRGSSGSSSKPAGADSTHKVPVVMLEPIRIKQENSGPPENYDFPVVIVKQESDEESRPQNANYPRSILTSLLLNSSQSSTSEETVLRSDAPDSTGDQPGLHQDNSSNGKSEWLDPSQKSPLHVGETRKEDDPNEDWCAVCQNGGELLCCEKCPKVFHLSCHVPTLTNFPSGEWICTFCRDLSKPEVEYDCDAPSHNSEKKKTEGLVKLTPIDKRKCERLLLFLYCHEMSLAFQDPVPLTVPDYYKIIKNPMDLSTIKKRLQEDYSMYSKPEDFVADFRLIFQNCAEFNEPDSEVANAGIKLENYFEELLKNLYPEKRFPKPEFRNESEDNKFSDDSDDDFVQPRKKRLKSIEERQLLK
# [3] = Unbound volume of distribution at steady state in Beagle dog at 1.5 mg/kg, po or 0.5 mg/kg, iv measured upto 24 hrs by LC-MS/MS analysis; type: ADME, organism-based, Canis lupus familiaris; conditions: in vivo
# Procedure, shortened: (§1)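 Male Wistar Han rats and beagle dogs were dosed iv as a 1 h infusion in DMSO with 10% (w/v) Kleptose HPB in saline (2%:98% or 5%:95% v/v). Oral doses were given in 1% (w/v) methylcellulose (400 cps) aqueous suspension. Oral values are means of n = 3 and iv values n = 1 unless otherwise noted.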
# [4] = Unbound volume of distribution at steady state in Wistar Han rat at 3 mg/kg, po or 1 mg/kg, iv measured upto 24 hrs by LC-MS/MS analysis; type: ADME, organism-based; conditions: in vivo; procedure, shortened: as §1
# [5] = biological target: T2, Bromodomain-containing protein 4 (Homo sapiens, UniProt O60885); test: Inhibition of BRD4 BD2 (unknown origin) measured by TR-FRET assay
# [6] = Unbound clearance in Beagle dog blood at 1.5 mg/kg, po or 0.5 mg/kg, iv measured upto 24 hrs by LC-MS/MS analysis; type: ADME, organism-based, Canis lupus familiaris; conditions: in vivo; procedure, shortened: as §1
# Cytochrome P450 3A4 = Cytochrome P450 3A4 (Homo sapiens, UniProt P08684); test: Inhibition of CYP3A4 (unknown origin); type: ADME
# [7] = Oral bioavailability in Wistar Han rat at 3 mg/kg measured upto 24 hrs by LC-MS/MS analysis; type: ADME, organism-based; conditions: in vivo; procedure, shortened: as §1
# [8] = Clearance in Wistar Han rat blood at 3 mg/kg, po or 1 mg/kg, iv measured upto 24 hrs by LC-MS/MS analysis; type: ADME, organism-based; conditions: whole blood; procedure, shortened: as §1
# [9] = Solubility of the compound at pH 6.5 in fast state simulated intestinal fluid incubated for 16 hrs by HPLC analysis; type: physicochemical; conditions: fasted state simulated intestinal fluid
# [10] = Intrinsic clearance in dog hepatocytes incubated upto 45 mins by LC-MS/MS analysis; type: ADME, cell-based, Canis lupus familiaris, Hepatocyte; conditions: 0.75 h
# [11] = Intrinsic clearance in human hepatocytes measured after 120 mins by LC-MS/MS analysis; type: ADME, cell-based, Hepatocyte; conditions: 2 h
# [12] = Unbound fraction in Beagle dog at 1.5 mg/kg, po or 0.5 mg/kg, iv measured upto 24 hrs by LC-MS/MS analysis; type: ADME, organism-based, Canis lupus familiaris; conditions: in vivo
# [13] = biological target: T2, Bromodomain-containing protein 4; test: Inhibition of BRD4 BD1 (unknown origin) measured by TR-FRET assay
# [14] = Artificial membrane permeability of the compound; type: ADME; conditions: PAMPA; read-out: permeability
# [15] = Unbound clearance in Wistar Han rat blood at 3 mg/kg, po or 1 mg/kg, iv measured upto 24 hrs by LC-MS/MS analysis; type: ADME, organism-based; conditions: in vivo; procedure, shortened: as §1
# [16] = Volume of distribution at steady state in Beagle dog at 1.5 mg/kg, po or 0.5 mg/kg, iv measured upto 24 hrs by LC-MS/MS analysis; type: ADME, organism-based, Canis lupus familiaris; conditions: in vivo, read-out: Vdss; procedure, shortened: as §1
# [17] = Clearance in Beagle dog blood at 1.5 mg/kg, po or 0.5 mg/kg, iv measured upto 24 hrs by LC-MS/MS analysis; type: ADME, organism-based, Canis lupus familiaris; conditions: whole blood; procedure, shortened: as §1
# [18] = Unbound fraction in Wistar Han rat at 3 mg/kg, po or 1 mg/kg, iv measured upto 24 hrs by LC-MS/MS analysis; type: ADME, organism-based; conditions: in vivo
# [19] = Oral bioavailability in Beagle dog at 1.5 mg/kg measured upto 24 hrs by LC-MS/MS analysis; type: ADME, organism-based, Canis lupus familiaris; conditions: in vivo; procedure, shortened: as §1
# [20] = biological target: Voltage-gated inwardly rectifying potassium channel KCNH2 (Homo sapiens, UniProt Q12809); test: Inhibition of hERG; type: toxicity
# [21] = Half-life in Beagle dog at 1.5 mg/kg, po or 0.5 mg/kg, iv measured upto 24 hrs by LC-MS/MS analysis; type: ADME, organism-based, Canis lupus familiaris; conditions: in vivo; procedure, shortened: as §1
# [22] = Intrinsic clearance in rat hepatocytes after 60 mins by LC-MS/MS analysis; type: ADME, cell-based, Hepatocyte; conditions: 1 h
# [23] = Volume of distribution at steady state in Wistar Han rat at 3 mg/kg, po or 1 mg/kg, iv measured upto 24 hrs by LC-MS/MS analysis; type: ADME, organism-based; conditions: in vivo, read-out: Vdss; procedure, shortened: as §1
# [24] = Half-life in Wistar Han rat at 3 mg/kg, po or 1 mg/kg, iv measured upto 24 hrs by LC-MS/MS analysis; type: ADME, organism-based; conditions: in vivo; procedure, shortened: as §1
# [25] = Lipophilicity, logD of compound at pH 7.4 by Chromatography; type: physicochemical; conditions: buffer
# C-C motif chemokine 2 = C-C motif chemokine 2 (Homo sapiens, UniProt P13500); test: Inhibition of MCP-1 in LPS-stimulated human whole blood incubate for 24 hrs by immuno assay; type: tissue-based
# Chain of C-C motif chemokine 2 (P13500 whole entry): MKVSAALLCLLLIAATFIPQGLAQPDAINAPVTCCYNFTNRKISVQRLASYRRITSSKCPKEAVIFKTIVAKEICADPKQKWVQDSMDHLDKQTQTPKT
# Chain of Voltage-gated inwardly rectifying potassium channel KCNH2 (Q12809 whole entry): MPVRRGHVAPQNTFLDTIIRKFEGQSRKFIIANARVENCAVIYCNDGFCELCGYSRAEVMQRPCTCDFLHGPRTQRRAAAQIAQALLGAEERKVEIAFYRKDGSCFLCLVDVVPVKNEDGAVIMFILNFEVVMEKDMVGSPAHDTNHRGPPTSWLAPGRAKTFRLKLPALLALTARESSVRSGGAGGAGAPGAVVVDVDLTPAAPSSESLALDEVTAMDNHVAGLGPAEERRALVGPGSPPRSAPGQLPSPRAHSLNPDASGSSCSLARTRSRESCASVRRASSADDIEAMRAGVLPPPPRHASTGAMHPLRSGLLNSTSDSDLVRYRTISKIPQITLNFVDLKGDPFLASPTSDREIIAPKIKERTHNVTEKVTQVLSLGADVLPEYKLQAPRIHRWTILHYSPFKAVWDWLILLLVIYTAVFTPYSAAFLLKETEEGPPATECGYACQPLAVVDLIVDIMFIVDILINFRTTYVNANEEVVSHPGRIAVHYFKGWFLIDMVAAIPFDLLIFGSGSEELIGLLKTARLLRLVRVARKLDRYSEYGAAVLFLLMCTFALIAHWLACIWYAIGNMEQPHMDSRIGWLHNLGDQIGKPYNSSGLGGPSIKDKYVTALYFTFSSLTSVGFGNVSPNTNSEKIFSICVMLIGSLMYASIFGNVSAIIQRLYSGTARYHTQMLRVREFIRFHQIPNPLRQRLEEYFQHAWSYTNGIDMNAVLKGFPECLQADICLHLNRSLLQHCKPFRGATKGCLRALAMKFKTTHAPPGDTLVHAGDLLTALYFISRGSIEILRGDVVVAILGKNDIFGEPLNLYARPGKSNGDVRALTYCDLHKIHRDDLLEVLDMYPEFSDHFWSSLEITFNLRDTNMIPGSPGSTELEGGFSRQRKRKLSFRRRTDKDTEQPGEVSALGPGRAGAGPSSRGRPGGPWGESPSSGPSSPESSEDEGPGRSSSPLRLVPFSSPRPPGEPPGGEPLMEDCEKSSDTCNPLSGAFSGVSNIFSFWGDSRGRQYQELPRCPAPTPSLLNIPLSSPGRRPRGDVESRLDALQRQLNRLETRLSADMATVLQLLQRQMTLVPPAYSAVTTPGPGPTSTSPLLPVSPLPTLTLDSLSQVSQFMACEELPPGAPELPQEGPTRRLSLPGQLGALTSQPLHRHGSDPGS
# Chain of Cytochrome P450 3A4 (P08684 whole entry): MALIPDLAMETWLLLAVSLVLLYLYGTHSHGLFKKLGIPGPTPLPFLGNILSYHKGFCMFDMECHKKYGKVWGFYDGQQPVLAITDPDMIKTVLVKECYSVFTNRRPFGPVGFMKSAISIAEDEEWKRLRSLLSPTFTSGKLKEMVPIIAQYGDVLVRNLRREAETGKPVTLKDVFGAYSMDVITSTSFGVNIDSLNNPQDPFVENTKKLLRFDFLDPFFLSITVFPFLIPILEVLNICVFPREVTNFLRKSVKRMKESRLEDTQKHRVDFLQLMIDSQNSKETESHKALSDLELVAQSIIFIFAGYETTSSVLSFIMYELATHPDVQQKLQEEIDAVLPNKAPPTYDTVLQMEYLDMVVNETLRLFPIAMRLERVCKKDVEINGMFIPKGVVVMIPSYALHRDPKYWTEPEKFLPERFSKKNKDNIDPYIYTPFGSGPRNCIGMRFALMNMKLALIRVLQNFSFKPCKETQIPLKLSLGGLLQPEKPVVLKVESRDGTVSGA
smiles,measurement,setting,value
C[C@H]1C(=O)N(C)C=C(c2cnn(C)c2)c2cc([C@@H](O)CO)ccc21,half-life,[1],> 1000 h
same,Kd,[2],1260 nM
same,Vduss,[3],5.7 L/kg
same,Vduss,[4],1.9 L/kg
same,IC50,[5],63.1 nM
same,CL free,[6],60 mL/min/kg
same,IC50,Cytochrome P450 3A4,> 39800 nM
same,bioavailability,[7],67%
same,clearance,[8],26 mL/min/kg
same,solubility at 16 h,[9],> 1000 µg/mL
same,CLH,[10],< 0.65 mL/min/g
same,CLH,[11],< 0.45 mL/min/g
same,Fu,[12],0.47
same,IC50,[13],31.6 nM
same,Papp,[14],3.1 ×10⁻⁶ cm/s
same,CL free,[15],38 mL/min/kg
same,Vd,[16],2.7 L/kg
same,clearance,[17],28 mL/min/kg
same,Fu,[18],0.68
same,bioavailability,[19],79%
same,IC50,[20],> 50100 nM
same,half-life,[21],1.4 h
same,CLH,[22],< 0.8 mL/min/g
same,Vd,[23],1.3 L/kg
same,half-life,[24],0.74 h
same,chromatographic logD,[25],1.3
same,IC50,C-C motif chemokine 2,39.8 nM
